Screening results (PubChem BioAssay)
Most compounds without a hit are left out; they make up all but 3.5% or so of the library.
MrgX1 PAM – allosterically activates human MrgX1 receptor signaling; Q96LB2; MrgX1-HEK293, Fluo-4 calcium flux, FDSS; hits give high values; B-score at 10 µM; 310,000 compounds, 0.63% hits;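 active = plate-corrected calcium response at least 3 library SD above typical, normal starting fluorescence, not activating the receptor alone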;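 also: compound read alongside a low EC10 to EC30 dose of BAM8-22 agonist; peak minus trough fluorescence over baseline measured at the second addition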
Target sequence (Q96LB2 whole entry, looked up): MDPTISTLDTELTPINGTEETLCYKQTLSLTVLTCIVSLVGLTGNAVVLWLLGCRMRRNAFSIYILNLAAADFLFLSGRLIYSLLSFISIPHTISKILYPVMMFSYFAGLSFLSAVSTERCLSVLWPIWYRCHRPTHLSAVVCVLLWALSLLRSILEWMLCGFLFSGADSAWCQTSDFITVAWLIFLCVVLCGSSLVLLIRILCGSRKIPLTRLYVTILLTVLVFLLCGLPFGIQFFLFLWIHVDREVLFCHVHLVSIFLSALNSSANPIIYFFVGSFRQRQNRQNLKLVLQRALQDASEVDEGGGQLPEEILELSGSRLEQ
MrgX1 antagonist – human MrgX1 receptor antagonism, primary screen; Q96LB2; MRGX1-HEK293 calcium flux, Fluo-4, BAM8-22 antagonism; hits give low values; B-score at 10 µM; 310,000 compounds, 1.3% hits; AID 588676;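 active = calcium-response B-score plate-corrected more than 3 library SD below zero, starting fluorescence within 5 deviations, no agonist response on first addition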;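 also: peak minus trough fluorescence over baseline after final BAM8-22 challenge near maximal dose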
MrgX1 ag – activates human MrgX1 receptor signaling; MrgX1-HEK293 cells, Fluo-4 calcium fluorescence, agonist mode; hits give high values; B-score at 10 µM; 310,000 compounds, 0.44% hits; AID 588627;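 active = calcium response B-score plate-corrected fluorescence ratio at least 3 library SD, with starting fluorescence B-score inside 5 SD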
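Material – MrgX1-expressing HEK293 cells · Input – 15,000 cells seeded per well · Dosing – compound as first of three additions · Times – overnight seeding, then 1 h dark dye loading · Measured by – kinetic Fluo-4 NW fluorescence of intracellular calcium · Read-out – B-scored fluorescence response ratio · Benchmarks – positive and negative control wells on each plate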
RGS4 inh – inhibitors of human RGS4; P49798; HEK293 M3R/RGS4 inducible, Fluo-4 calcium flux; hits give high values; triggered by carbachol at its EC20; B-score at 10 µM; 310,000 compounds, 0.45% hits;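 active = B-score, a plate-corrected calcium signal, over three deviations above library mean, with baseline fluorescence within five deviations of library mean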;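 also: RGS4 expression induced by doxycycline in cells with stable M3 receptor; B-score is computed from the integrated fluorescence ratio over baseline after carbachol; higher B-score means a larger calcium signal and so more RGS4 inhibition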
Target sequence (P49798 whole entry, looked up): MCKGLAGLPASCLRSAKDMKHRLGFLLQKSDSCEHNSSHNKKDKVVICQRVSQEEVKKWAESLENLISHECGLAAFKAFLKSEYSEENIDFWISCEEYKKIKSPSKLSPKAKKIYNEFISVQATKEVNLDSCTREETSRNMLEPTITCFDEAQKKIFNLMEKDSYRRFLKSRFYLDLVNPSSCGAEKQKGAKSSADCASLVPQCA
RGS4 pot – RGS4 potentiation or activation; 310,000 compounds, 0.92% hits; B-score at 10 µM; HEK293 M3R/inducible RGS4, carbachol calcium flux Fluo4; hits give low values;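 active = B-score of the integrated calcium signal more than 4 SD below the library mean, with starting fluorescence not abnormally high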;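 also: negative B-score means reduced calcium response which marks RGS4 activation or potentiation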
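test system = M3R-expressing HEK293 line, RGS4 induced by doxycycline | probe or stimulus = carbachol at ECmax as muscarinic agonist stimulus | timing = dye loading 30 min 37 °C, buffer rest 30 min RT | signal = calcium dye Fluo4 fluorescence | evaluation = B score from integrated fluorescence ratio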
RGS4 inh valid – validation of RGS4 inhibitors; shares compounds with RGS4 inh; HEK293 M3R/RGS4, carbachol calcium Fluo-4 fluorescence; carbachol added at its EC20; 0 = buffer wells, 100 = carbachol control; calcium response, % at 10 µM; 1,700 compounds, 65% hits; AID 492999;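 active = duplicate-averaged calcium response above the buffer-only control mean plus 5 SD of those controls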;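 also: integrated fluorescence ratio F max minus min over baseline F0; higher response in RGS4-induced cells means RGS4 inhibition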
M3R Ca ctr – non-induced cell nonspecific activity of RGS4 inhibitors; shares compounds with RGS4 inh; HEK293 M3R non-induced, carbachol calcium Fluo-4; submaximal (EC20) carbachol stimulus; buffer wells 0%, carbachol control wells 100%; activity (percent), % at 10 µM; 1,900 compounds, 20% hits; AID 493000; call rule not given here;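 also: RGS4 induction absent so cells express M3R without RGS4; higher means more calcium signal and flags a non-specific hit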
RGS4 inh ctr2 – second RGS4 inhibitor counter-screen in uninduced cells lacking carbachol | shares compounds with RGS4 inh | HEK293 M3R/RGS4 non-induced, Fluo-4 calcium, no carbachol; normalised: buffer wells 0%, carbachol wells 100% | calcium response (agonist-mode artifact), % at 10 µM | 1,900 compounds, 22% hits;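 active = duplicate-averaged calcium rise in uninduced cells above buffer wells' mean plus 5 SD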
* marks the source's active call; other numbers are inactive results; i = inactive; / = no result given.

SMILES	MrgX1 PAM	MrgX1 antagonist	MrgX1 ag	RGS4 inh	RGS4 pot	RGS4 inh valid	M3R Ca ctr	RGS4 inh ctr2
O=C(N/N=C/c1c(O)n(Cc2ccccc2)c(=O)[nH]c1=O)c1ccncc1	i	i	i	i	i	/	34.5%*	i
CCOC(C(=O)OCCCN(CC)CC)(c1ccccc1)c1ccccc1	i	i	i	i	i	/	/	/
CCOC(=O)C1=C(N)OC2=C(C(=O)CCC2)C12C(=O)N(CC(N)=O)c1ccccc12 (stereo unspecified)	i	i	i	i	i	/	/	/
CN(C)c1ccc(/C=C/C=C2/C(=O)NC(=O)N(c3ccccc3)C2=O)cc1	/	/	/	i	i	/	/	/
Cn1cccc1/C=C1\C(=O)NC(=O)N(Cc2ccco2)C1=O	/	/	/	i	i	/	/	/
O=[N+]([O-])c1ccc(N2CCOCC2)c2ccncc12	i	i	i	i	i	/	/	/
C#C[C@]1(O)CCC2C3CCC4=C/C(=N/OCC(=O)NC(C)C(=O)NC(CCSC)C(=O)O)CC[C@]4(C)C3CC[C@@]21C (stereo partly specified)	i	i	i	i	i	/	/	/
O=C1NC(=O)N(Cc2ccco2)C(=O)/C1=C/C=C/c1ccco1	i	i	36.4*	5.41*	i	i	i	i
CC1COC2N=C(N[N+](=O)[O-])NC2O1 (stereo unspecified)	i	i	i	i	i	/	/	/
CC(Cc1ccccc1)/[N+]([O-])=C\c1ccc(C(F)(F)F)cc1 (stereo unspecified)	i	i	i	i	i	/	/	/
CC(C)C[C@H](NP(=O)(O)O[C@@H]1O[C@@H](C)[C@H](O)[C@@H](O)[C@H]1O)C(=O)N[C@@H](Cc1c[nH]c2ccccc12)C(=O)O	i	i	i	/	/	/	/	/
O=C1N[C@H](Cc2ccccc2)C(=O)N2[C@@H]3[C@H](C[C@@H]12)c1ccccc1N3OOSc1ccccc1	i	i	i	i	i	/	/	/
COc1ccc(C(=O)N2CCOCC2)cc1S(=O)(=O)N1CCC(C)CC1	i	i	i	i	i	/	/	/
CCCc1[nH]nc2c1C1(C(=O)N(Cc3ccccc3)c3ccccc31)C(C(=O)OC)=C(N)O2 (stereo unspecified)	i	i	i	5.94*	i	19.0%*	29.5%*	i
O=C1NC(=O)N(Cc2ccccc2)C(=O)/C1=C\C=C\c1ccco1	i	i	28*	5.45*	i	19.0%*	i	15.0%*
O=C(O)Cn1cc(/C=C2\C(=O)NC(=O)N(Cc3ccco3)C2=O)c2ccccc21	i	i	i	i	i	/	/	/
CCNC(=O)[C@H]1O[C@@H](n2cnc3c(N)ncnc32)[C@H](O)[C@@H]1O	i	i	i	9.75*	i	34.5%*	i	i
CC/C(=N\N1CCCCC1)c1c(O)[nH]c(=O)[nH]c1=O	i	i	i	4.67*	i	8.5%*	i	i
Cc1cc(=O)oc2c(C)c(OCC(=O)N3C[C@H]4C[C@@H](C3)c3cccc(=O)n3C4)ccc12	i	i	i	i	i	/	/	/
CN(C)c1ccc(/C=C/[N+](=O)[O-])cc1	i	i	i	19.2*	i	54.0%*	i	75.5%*
Cc1c(C=C2C(=O)N(C)C(=S)N(C)C2=O)c2ccccc2n1CC(=O)NCC1CCCO1 (stereo unspecified)	i	i	i	5.14*	i	54.5%*	i	24.5%*
c1ccc2sc(C3CCNCC3)nc2c1	i	i	i	i	i	/	/	/
O=C1NC(=O)N(c2ccc3c(c2)OCO3)C(=O)/C1=C/c1ccsc1	i	i	i	i	i	/	/	/
CC(C)CN(CC(C)C)c1ccc(C=C2C(=O)NC(=S)NC2=O)cc1[N+](=O)[O-]	i	i	i	i	i	/	/	/
CCOC(=O)C1=C(N)Oc2ccccc2C12C(=O)N(CC(=O)OC)C(CC(=O)OC)=C2C(=O)OC (stereo unspecified)	i	i	i	i	i	/	/	/
SMILES	MrgX1 PAM	MrgX1 antagonist	MrgX1 ag	RGS4 inh	RGS4 pot	RGS4 inh valid	M3R Ca ctr	RGS4 inh ctr2
C/C(=C/C=C/[C@@H](C)C(=O)O)[C@H]1CN[C@H](C(=O)O)[C@H]1CC(=O)O	i	i	i	/	/	/	/	/
CCN(CC)c1ccc(C=C2C(=O)NC(=S)NC2=O)cc1	i	i	i	36.3*	i	56.0%*	29.5%*	i
C=C(CC1CC(O)[C@]2(C)OC3CC4OC5C[C@]6(C)O[C@]7(C)CCC8OC9C[C@]%10(C)OC%11C(C)=CC(=O)OC%11CC%10OC9C[C@@H](C)C8OC7CC6O[C@]5(C)C/C=C\C4OC3CC2O1)C(=O)O (stereo partly specified)	i	i	i	i	i	i	i	i
Cc1ccc(-c2cc(-c3ccc(C)cc3)[n+](-c3ccc(C(=O)[O-])cc3)c(-c3ccc(C)cc3)c2)cc1	i	i	i	i	i	/	/	/
Cc1cc(C)cc(N2C(=O)NC(=O)/C(=C/c3cccn3-c3ccc(Cl)cc3)C2=O)c1	i	i	i	i	i	i	i	i
C=CCN1C(=O)NC(=O)/C(=C/C=C/c2ccccc2)C1=O	/	/	/	5.35*	i	25.5%*	i	18.5%*
CCCc1[nH]nc2c1C1(C(=O)N(CC(N)=O)c3ccccc31)C(C(=O)OC)=C(N)O2 (stereo unspecified)	i	i	i	i	i	i	i	i
COc1ccc(OC)c(N2C(=O)NC(=O)/C(=C/c3ccc([N+](=O)[O-])s3)C2=O)c1	i	i	i	5.8*	i	15.0%*	i	i
C/C(=C\c1ccc(N(C)C)cc1)[N+](=O)[O-]	i	i	i	7.61*	i	23.5%*	62.5%*	14.5%*
CC(C)CCNC(=O)c1c(N)n(Cc2ccc3c(c2)OCO3)c2nc3ccccc3nc12	i	i	i	i	i	/	/	/
C=CCn1c(O)c(/C=N/NC(=O)c2ccncc2)c(=O)[nH]c1=O	i	i	i	i	i	/	/	/
O=C1NC(=O)N(c2ccc3c(c2)OCO3)C(=O)/C1=C/c1cccs1	i	i	i	13.5*	i	18.0%*	34.5%*	i
